Each block holds one compound with its values, some of them ahead of it.
Assays:
[1] = target: T1, Indoleamine 2,3-dioxygenase 1 (Homo sapiens, UniProt P14902); experiment: Inhibition of human IDO1 expressed in Escherichia coli Rosetta measured after 1 hr by microplate reader analysis
[2] = target: T1, Indoleamine 2,3-dioxygenase 1; experiment: Inhibition of IDO in human HeLa cells using tryptophan as substrate measured after 48 hrs in presence of INF gamma microplate reader analysis; assay type: cell-based
[3] = target: Tryptophan 2,3-dioxygenase (Homo sapiens, UniProt P48775); experiment: Inhibition of human TDO expressed in Escherichia coli Rosetta measured after 1 hr microplate reader analysis
Tryptophan 2,3-dioxygenase, sequence (P48775 whole entry): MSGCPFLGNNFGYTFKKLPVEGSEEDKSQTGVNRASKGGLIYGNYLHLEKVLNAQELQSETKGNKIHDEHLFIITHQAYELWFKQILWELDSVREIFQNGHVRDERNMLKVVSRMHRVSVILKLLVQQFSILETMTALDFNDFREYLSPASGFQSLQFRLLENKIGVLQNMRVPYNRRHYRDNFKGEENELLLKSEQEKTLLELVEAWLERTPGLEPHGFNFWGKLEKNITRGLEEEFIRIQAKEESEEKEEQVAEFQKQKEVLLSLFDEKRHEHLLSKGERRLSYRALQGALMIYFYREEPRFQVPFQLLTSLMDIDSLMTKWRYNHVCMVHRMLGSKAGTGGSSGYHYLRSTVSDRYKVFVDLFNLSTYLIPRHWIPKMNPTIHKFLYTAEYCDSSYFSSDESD

[4] = Half-life in Beagle dog at 2 mg/kg via oral gavage measured upto 24 hrs; assay type: ADME, organism-based, Canis lupus familiaris; conditions: in vivo
[5] = Protein binding in dog plasma measured after 2 to 6 hrs by rapid equilibrium dialysis; assay type: ADME, cell-free, Canis lupus familiaris; conditions: read-out: PPB (converted)
[6] = AUC in C57BL/6 mouse at 10 mg/kg via oral gavage measured upto 24 hrs; assay type: ADME, organism-based; set-up: time < 24 hr, dose 10 mg/kg, route oral; conditions: in vivo
[7] = Oral bioavailability in C57BL/6 mouse at 10 mg/kg measured upto 24 hrs; assay type: ADME, organism-based; conditions: in vivo
[8] = tested on: MC-38; experiment: Synergistic antitumour activity against MC38 cells xenografted in humanized PD1 transgenic mouse assessed as tumour growth inhibition at 20 to 50 mg/kg, po bid for 14 days pretreated with SHR-1210 at 5 mg/kg, ip qod for 8 days by digital caliper method relative to control
[9] = Oral bioavailability in Beagle dog at 2 mg/kg measured upto 24 hrs; assay type: ADME, organism-based, Canis lupus familiaris; conditions: in vivo
[10] = Oral bioavailability in Sprague-Dawley rat at 10 mg/kg measured upto 24 hrs; assay type: ADME, organism-based; conditions: in vivo
[11] = Half-life in rat liver microsomes; assay type: ADME, Microsome
[12] = tested on: MC-38; experiment: Antitumour activity against MC38 cells xenografted in humanized PD1 transgenic mouse assessed as tumour growth inhibition at 20 mg/kg, po bid for 14 days by digital caliper method relative to control; assay type: functional; conditions: MC-38, po, 336 h, read-out: TGI
Outline: (§1)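 MC38 tumors implanted in hPD1 transgenic mice. Compound given orally at 20 or 50 mg/kg, bid × 14. Tumor growth inhibition (TGI) was calculated against control. Body weight was monitored.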

[13] = Cmax in Sprague-Dawley rat at 10 mg/kg via oral gavage measured upto 24 hrs; assay type: ADME, organism-based; set-up: dose 10 mg/kg, route oral; conditions: in vivo
[14] = Protein binding in mouse plasma measured after 2 to 6 hrs by rapid equilibrium dialysis; assay type: ADME, cell-free; conditions: read-out: PPB (converted)
[15] = Half-life in Sprague-Dawley rat at 10 mg/kg via oral gavage measured upto 24 hrs; assay type: ADME, organism-based; conditions: in vivo
[16] = Half-life in C57BL/6 mouse at 10 mg/kg via oral gavage measured upto 24 hrs; assay type: ADME, organism-based; conditions: in vivo
[17] = tested on: MC-38; experiment: Antitumour activity against MC38 cells xenografted in humanized PD1 transgenic mouse assessed as tumour growth inhibition at 50 mg/kg, po bid for 14 days by digital caliper method relative to control; assay type: functional; conditions: MC-38, po, 336 h, read-out: TGI; outline: as §1
[18] = AUC in Sprague-Dawley rat at 10 mg/kg via oral gavage measured upto 24 hrs; assay type: ADME, organism-based; set-up: time < 24 hr, dose 10 mg/kg, route oral; conditions: in vivo
[19] = tested on: Mus musculus; experiment: Reduction in plasma kynurenine levels in C57BL/6 mouse at 100 mg/kg, s.d ig measured after 2 hrs relative to control; assay type: ADME, organism-based; set-up: scale not given: the % may be the effect or the level left; conditions: in vivo, po
[20] = Half-life in human liver microsomes; assay type: ADME, Microsome
[21] = Cmax in Beagle dog at 2 mg/kg via oral gavage measured upto 24 hrs; assay type: ADME, organism-based, Canis lupus familiaris; set-up: dose 2 mg/kg, route oral; conditions: in vivo
[22] = Cmax in C57BL/6 mouse at 10 mg/kg via oral gavage measured upto 24 hrs; assay type: ADME, organism-based; set-up: dose 10 mg/kg, route oral; conditions: in vivo
[23] = AUC in Beagle dog at 2 mg/kg via oral gavage measured upto 24 hrs; assay type: ADME, organism-based, Canis lupus familiaris; set-up: time < 24 hr, dose 2 mg/kg, route oral; conditions: in vivo
[24] = Protein binding in human plasma measured after 4 hrs by rapid equilibrium dialysis; assay type: ADME, cell-free; conditions: read-out: PPB (converted)

T1 sequence (P14902 whole entry): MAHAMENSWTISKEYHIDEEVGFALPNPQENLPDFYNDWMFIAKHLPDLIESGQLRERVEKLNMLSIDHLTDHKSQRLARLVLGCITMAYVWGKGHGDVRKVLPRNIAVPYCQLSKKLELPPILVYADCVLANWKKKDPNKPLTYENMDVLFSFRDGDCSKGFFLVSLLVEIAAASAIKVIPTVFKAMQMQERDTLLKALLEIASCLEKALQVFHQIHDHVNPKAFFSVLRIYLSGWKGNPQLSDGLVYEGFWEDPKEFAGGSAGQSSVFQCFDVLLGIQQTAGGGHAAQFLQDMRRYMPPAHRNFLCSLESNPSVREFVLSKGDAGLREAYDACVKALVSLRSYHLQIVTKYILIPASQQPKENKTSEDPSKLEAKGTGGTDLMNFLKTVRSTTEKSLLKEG

IC50 [1]: 0.07 µM
IC50 [2]: 0.24 µM
IC50 [3]: 0.183 µM
Structure (SMILES): Fc1cccc2c1C(C1CCN(c3ccc(-c4cccnc4)cc3)CC1)n1cncc1-2 (stereo not drawn)

IC50 [1]: 0.02 µM
IC50 [2]: 0.691 µM
IC50 [3]: 0.226 µM
Structure (SMILES): Cc1cc(-c2cnn(C)c2)ccc1N1CCC(C2c3c(F)cccc3-c3cncn32)CC1 (stereo not drawn)

half-life [4]: 6.49 h
fraction unbound [5]: 0.008
AUC at 24 h [6]: 29100 ng·h/mL
bioavailability [7]: 59.6%
bioavailability [9]: 27.3%
bioavailability [10]: 60.3%
half-life [11]: 2.37 h
Cmax [13]: 1850 ng/mL
fraction unbound [14]: 0.004
half-life [15]: 1.22 h
half-life [16]: 4.55 h
AUC at 24 h [18]: 6130 ng·h/mL
Activity [19]: 57%
half-life [20]: 2.45 h
Cmax [21]: 166 ng/mL
Cmax [22]: 3600 ng/mL
AUC at 24 h [23]: 1340 ng·h/mL
fraction unbound at 4 h [24]: 0.003
Structure (SMILES): Cn1cc(-c2ccc(N3CCC([C@H]4c5c(F)cccc5-c5cncn54)CC3)cc2)cn1
TGI [8]: >90%
inhibition in vivo at 20 mg/kg [12]: 39%
inhibition in vivo at 50 mg/kg [17]: 78%

IC50 [1]: 0.764 µM
IC50 [2]: 1.24 µM
IC50 [3]: 0.095 µM
Structure (SMILES): Fc1cccc2c1C(C1CCCC1)n1cncc1-2 (stereo not drawn)

IC50 [1]: 2.74 µM
IC50 [3]: 0.374 µM
Structure (SMILES): Fc1cccc2c1C(c1ccccc1)n1cncc1-2 (stereo not drawn)

IC50 [1]: 0.969 µM
IC50 [2]: 5.34 µM
IC50 [3]: 0.189 µM
Structure (SMILES): Fc1cccc2c1C(C1CCOCC1)n1cncc1-2 (stereo not drawn)

IC50 [1]: 0.019 µM
IC50 [2]: 0.44 µM
IC50 [3]: 0.195 µM
Structure (SMILES): Fc1cccc2c1C(C1CCN(c3nc4ccccc4s3)CC1)n1cncc1-2 (stereo not drawn)

IC50 [1]: 0.027 µM
IC50 [2]: 0.203 µM
IC50 [3]: 0.376 µM
Structure (SMILES): Cn1ccc2ccc(N3CCC(C4c5c(F)cccc5-c5cncn54)CC3)cc21 (stereo not drawn)

IC50 [3]: 0.639 µM
Structure (SMILES): Cn1cc(-c2cccc(N3CCC(C4c5c(F)cccc5-c5cncn54)CC3)c2)cn1 (stereo not drawn)

IC50 [1]: 0.108 µM
IC50 [2]: 0.568 µM
IC50 [3]: 0.085 µM
Structure (SMILES): Fc1cccc2c1C(C1CCCCC1)n1cncc1-2 (stereo not drawn)

IC50 [3]: 0.247 µM
Structure (SMILES): O[C@H](C[C@H]1c2c(F)cccc2-c2cncn21)[C@H]1CC[C@H](O)CC1 [NAVOXIMOD]

Continued, compound first:

Structure (SMILES): Fc1cccc2c1C(C1CCN(c3ccc(N4CCOCC4)cc3)CC1)n1cncc1-2 (stereo not drawn)
IC50 [1]: 0.358 µM
IC50 [2]: 1.71 µM
IC50 [3]: 1.03 µM

Structure (SMILES): Fc1cccc2c1C(C1CCN(c3nccs3)CC1)n1cncc1-2 (stereo not drawn)
IC50 [1]: 0.297 µM
IC50 [2]: 0.571 µM
IC50 [3]: 0.586 µM

Structure (SMILES): Cc1cc(N2CCC(C3c4c(F)cccc4-c4cncn43)CC2)ccc1-c1cnn(C)c1 (stereo not drawn)
IC50 [1]: 0.014 µM
IC50 [2]: 0.121 µM
IC50 [3]: 0.114 µM

Structure (SMILES): Fc1cccc2c1C(C1CCNCC1)n1cncc1-2 (stereo not drawn)
IC50 [1]: > 10 µM
IC50 [3]: > 10 µM

Structure (SMILES): Fc1cccc2c1C(C1CCN(c3ccccc3)CC1)n1cncc1-2 (stereo not drawn)
IC50 [2]: 0.544 µM

Structure (SMILES): Cn1cc(-c2cnc(N3CCC(C4c5c(F)cccc5-c5cncn54)CC3)nc2)cn1 (stereo not drawn)
IC50 [1]: 0.113 µM
IC50 [2]: 0.324 µM
IC50 [3]: 0.579 µM

Structure (SMILES): Fc1cccc2c1C(C1CCN(c3ccc(-c4ccncc4)cc3)CC1)n1cncc1-2 (stereo not drawn)
IC50 [1]: 0.033 µM
IC50 [2]: 0.28 µM
IC50 [3]: 0.353 µM

Structure (SMILES): Fc1cccc2c1C(Cc1ccccc1)n1cncc1-2 (stereo not drawn)
IC50 [1]: 2.73 µM
IC50 [3]: 0.793 µM

Structure (SMILES): O=C(c1ccccc1)N1CCC(C2c3c(F)cccc3-c3cncn32)CC1 (stereo not drawn)
IC50 [1]: 3.56 µM
IC50 [3]: 1.27 µM
